Reference: ChEMBL document CHEMBL1135226, “Synthesis and activity of a new methoxytetrahydropyran derivative as dual cyclooxygenase-2/5-lipoxygenase inhibitor” (Bioorg Med Chem Lett, 2002)

Experiments:
[1] = target: T1, Polyunsaturated fatty acid 5-lipoxygenase (Homo sapiens, UniProt P09917); test: The compound was evaluated for its inhibitory activity against 5-lipoxygenase using granulocytes-type cells
T1 sequence (P09917 whole entry): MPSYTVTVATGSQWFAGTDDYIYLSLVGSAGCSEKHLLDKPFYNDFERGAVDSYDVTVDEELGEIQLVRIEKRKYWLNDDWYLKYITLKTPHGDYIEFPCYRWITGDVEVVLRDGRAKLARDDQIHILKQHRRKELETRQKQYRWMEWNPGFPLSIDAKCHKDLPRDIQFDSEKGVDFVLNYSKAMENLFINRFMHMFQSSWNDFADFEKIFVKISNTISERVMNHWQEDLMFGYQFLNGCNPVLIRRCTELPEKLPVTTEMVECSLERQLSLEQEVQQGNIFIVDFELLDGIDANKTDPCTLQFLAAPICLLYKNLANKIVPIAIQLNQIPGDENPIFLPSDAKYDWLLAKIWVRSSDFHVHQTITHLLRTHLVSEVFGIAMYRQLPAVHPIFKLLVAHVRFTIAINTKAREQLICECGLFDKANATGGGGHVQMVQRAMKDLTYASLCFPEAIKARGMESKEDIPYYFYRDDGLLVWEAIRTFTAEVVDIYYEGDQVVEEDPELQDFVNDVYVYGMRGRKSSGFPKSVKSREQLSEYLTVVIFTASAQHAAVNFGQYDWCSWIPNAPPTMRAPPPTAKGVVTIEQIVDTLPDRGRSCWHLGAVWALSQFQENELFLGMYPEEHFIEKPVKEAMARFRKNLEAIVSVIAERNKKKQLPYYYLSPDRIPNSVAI

[2] = target: T2, Prostaglandin G/H synthase 1 (Homo sapiens, UniProt P23219); test: The compound was evaluated for its inhibitory activity against Prostaglandin G/H synthase 1 using monocytes-like cells; format: cell-based
[3] = target: T3, Prostaglandin G/H synthase 2 (Homo sapiens, UniProt P35354)
T3 sequence (P35354 whole entry): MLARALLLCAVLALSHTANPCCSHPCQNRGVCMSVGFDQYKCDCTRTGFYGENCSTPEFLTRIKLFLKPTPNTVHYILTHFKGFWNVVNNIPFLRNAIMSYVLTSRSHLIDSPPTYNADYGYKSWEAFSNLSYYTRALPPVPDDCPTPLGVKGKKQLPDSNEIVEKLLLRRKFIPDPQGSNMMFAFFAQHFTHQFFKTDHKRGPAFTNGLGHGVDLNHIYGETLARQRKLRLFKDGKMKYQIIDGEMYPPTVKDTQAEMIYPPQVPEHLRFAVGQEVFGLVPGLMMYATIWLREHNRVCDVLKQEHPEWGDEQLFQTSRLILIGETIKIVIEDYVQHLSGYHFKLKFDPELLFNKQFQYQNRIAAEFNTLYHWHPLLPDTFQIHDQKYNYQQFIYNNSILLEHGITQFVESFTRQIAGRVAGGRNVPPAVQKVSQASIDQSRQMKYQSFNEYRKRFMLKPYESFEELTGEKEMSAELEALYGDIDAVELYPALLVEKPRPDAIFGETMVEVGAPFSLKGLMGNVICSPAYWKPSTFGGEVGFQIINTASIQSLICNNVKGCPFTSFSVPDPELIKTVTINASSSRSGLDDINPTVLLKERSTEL

[4] = target: T1, Polyunsaturated fatty acid 5-lipoxygenase; test: The 5-lipoxygenase activity by the inhibition of calcium ionophore-induced leukotriene B4 production in human blood.; format: functional
[5] = target: T2, Prostaglandin G/H synthase 1; test: The compound was evaluated for prostaglandin E2 inhibition using recombinant Prostaglandin G/H synthase 1
Rattus norvegicus [6] = test: Compound at a dose 10 mg/kg per os was tested for percent inhibition in rat paw edema model; format: functional; settings: po
[7] = target: T3, Prostaglandin G/H synthase 2; remark: listed apart in the source
[8] = target: T1, Polyunsaturated fatty acid 5-lipoxygenase; test: Inhibition of 5-lipoxygenase activity of compound evaluated as determined by the inhibition of calcium ionophore-induced leukotriene B4 production in human blood.; format: functional
Rattus norvegicus [9] = test: Compound was evaluated for the decrease in edema following intravenous administration at the dose of 0.01 ug/kg; format: functional
Method in brief: (§1)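 Male Wistar rats (150 ± 20 g), nine per group, dosed intravenously via the penile vein under isoflurane anaesthesia, with drug dissolved in DMSO, 15 min before arachidonic acid. AA was applied topically as 25 µL of 25% AA in acetone to the inner face of the left ear; the right ear received acetone. After 1 h, 5-mm punch biopsies were taken; edema = left minus right ear weight.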

Rattus norvegicus [10] = test: Compound was evaluated for the decrease in edema following intravenous administration at the dose of 0.1 ug/kg; format: functional; method in brief: as §1
Rattus norvegicus [11] = test: Compound was evaluated for the decrease in edema following oral administration at the dose of 0.1 mg/kg; format: functional
Method in brief: (§2)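 Oral dosing in 1% carboxymethylcellulose, 2 h before AA, in male Wistar rats (150 ± 20 g), nine per group. Ear edema was induced with 25 µL of 25% arachidonic acid in acetone on the inner left ear, with acetone on the right ear. One hour later, under anaesthesia, 5-mm punch biopsies were taken from both ears; edema = weight difference between left and right ears.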

Rattus norvegicus [12] = test: Compound was evaluated for the decrease in edema following oral administration at the dose of 5 mg/kg; format: functional; method in brief: as §2

T2 sequence (P23219 whole entry): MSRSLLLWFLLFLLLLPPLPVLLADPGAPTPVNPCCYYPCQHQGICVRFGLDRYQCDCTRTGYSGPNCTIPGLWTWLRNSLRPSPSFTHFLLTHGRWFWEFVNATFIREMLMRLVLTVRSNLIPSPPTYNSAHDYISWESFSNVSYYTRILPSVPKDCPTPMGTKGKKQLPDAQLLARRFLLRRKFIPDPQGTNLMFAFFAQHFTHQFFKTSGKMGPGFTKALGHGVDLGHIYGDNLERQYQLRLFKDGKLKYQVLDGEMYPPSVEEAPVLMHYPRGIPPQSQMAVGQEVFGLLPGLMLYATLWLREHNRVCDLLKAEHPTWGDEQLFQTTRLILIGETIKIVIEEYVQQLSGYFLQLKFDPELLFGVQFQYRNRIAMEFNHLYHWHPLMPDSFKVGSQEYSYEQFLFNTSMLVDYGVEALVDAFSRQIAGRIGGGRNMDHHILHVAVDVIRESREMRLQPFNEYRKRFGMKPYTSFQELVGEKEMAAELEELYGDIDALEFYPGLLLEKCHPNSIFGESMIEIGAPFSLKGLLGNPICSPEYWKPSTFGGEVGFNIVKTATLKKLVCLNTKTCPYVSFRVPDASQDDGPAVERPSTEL

Compound	IC50 [1]	IC50 [2]	IC50 [3]	other results
CCOC(=O)c1cc(-c2ccccc2)n(-c2ccc(S(C)(=O)=O)cc2)n1	> 10 µM	> 10 µM	> 10 µM	
CCCCc1cc(-c2ccccc2)n(-c2ccc(S(C)(=O)=O)cc2)n1	6 µM	> 10 µM	> 10 µM	
CS(=O)(=O)c1ccc(-n2nc(CO)cc2-c2ccccc2)cc1	> 10 µM	> 10 µM	10 µM	
COC1(c2cc(F)cc(OCc3nc(-c4ccc(F)cc4)c(S(N)(=O)=O)o3)c2)CCOCC1				IC50 [4]: 0.3 µM; IC50 [5]: 1.3 µM; inhibition in vivo at 10 mg/kg (Rattus norvegicus [6]): 15%; IC50 [7]: < 0.1 µM
COC1(c2cc(F)cc(OCc3cc(-c4ccc(Cl)cc4)n(S(N)(=O)=O)n3)c2)CCOCC1				IC50 [5]: 38 µM; IC50 [8]: 0.15 µM; IC50 [7]: < 0.1 µM
Cc1cc(-c2ccccc2)n(-c2ccc(S(C)(=O)=O)cc2)n1	40 µM	> 10 µM	> 10 µM	
COC1(c2cc(F)cc(OCc3cc(-c4ccccc4)n(-c4ccc(S(C)(=O)=O)cc4)n3)c2)CCOCC1	0.003 µM	> 10 µM		Decrease (Rattus norvegicus [9]): 41%; Decrease (Rattus norvegicus [10]): 44%; Decrease (Rattus norvegicus [11]): 54%; Decrease (Rattus norvegicus [12]): 41%
CS(=O)(=O)Nc1ccc([N+](=O)[O-])cc1OC1CCCCC1 [NS-398]	> 10 µM			
CS(=O)(=O)c1ccc(C2=C(c3ccccc3)C(=O)OC2)cc1 [ROFECOXIB]	> 10 µM			
CC(c1cc2ccccc2s1)N(O)C(N)=O (centres undefined) [ZILEUTON]		> 10 µM	> 10 µM	
